Measurements from ChEMBL document CHEMBL1159067, “Benzimidazole- and indole-substituted 1,3'-bipyrrolidine benzamides as histamine H3 receptor antagonists” (Bioorg Med Chem Lett, 2010).
Converted amounts (≈) assume the structure as drawn. The source made the active and inactive calls. The calls are words filed in the database; no cut-off is given here.

Legend:
Histamine H3 receptor [1] = biological target: Histamine H3 receptor (Homo sapiens, UniProt Q9Y5N1); test: Displacement of [3H](R)-alpha-methylhistamine from human cloned histamine H3 receptor expressed in HEK293T cells by liquid scintillation spectrometry; assay type: cell-based, HEK-293T
[2] = Permeability across apical to basolateral side of human Caco-2 cell membrane; assay type: ADME, cell-based; conditions: read-out: permeability
[3] = Permeability by PAMPA; assay type: ADME; conditions: read-out: permeability
Outline: (§1)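 Passive permeability was measured by PAMPA, or by its blood–brain barrier variant PAMPA–BBB. Each gives effective permeability in units of 10^-6 cm/s.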

[4] = Blood-brain barrier permeability by PAMPA-BBB assay; assay type: ADME; outline: as §1
[5] = Aqueous solubility at pH 3.1; assay type: physicochemical; conditions: aqueous medium
Caco-2 = test: Ratio of permeability across basolateral to apical side over apical to basolateral side of human Caco-2 cell membrane
Histamine H3 receptor [6] = biological target: Histamine H3 receptor (Rattus norvegicus, UniProt Q9QYN8); test: Binding affinity to rat histamine H3 receptor
Rattus norvegicus [7] = test: Decrease in (R)-alpha-methylhistamine-induced water intake in rat at 10 mg/kg, ip; assay type: functional, organism-based; design: dose 10 mg/kg
Outline: (§2)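 Water intake was induced in rats by the H3R agonist (R)-α-methylhistamine, which acts via central H3R. Antagonist was dosed ip. Significance was p <0.05 versus vehicle and versus (R)-α-methylhistamine alone.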

Rattus norvegicus [8] = test: Decrease in (R)-alpha-methylhistamine-induced water intake in rat at 30 mg/kg, ip; assay type: functional, organism-based; design: dose 30 mg/kg; outline: as §2
Rattus norvegicus [9] = test: Reversal of delay-induced retention deficit behavior in ip dosed rat assessed as differential novel and familiar object recognition; assay type: functional; conditions: read-out: MED
Outline: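 Rats received test compound ip at 0.1, 0.3, 1 or 3 mg/kg, or vehicle, before the learning trial. Exploration of the novel and familiar objects was then scored. Groups were compared with vehicle, with significance at p <0.03 and p <0.005.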

[10] = Plasma clearance in rat at 2 mg/kg, iv; assay type: ADME, organism-based; design: dose 2 mg/kg, route intravenous
[11] = Volume of distribution at steady state in rat at 2 mg/kg, iv; assay type: ADME, organism-based; design: dose 2 mg/kg, route intravenous; conditions: in vivo, read-out: Vdss
[12] = Cmax in rat at 10 mg/kg, po; assay type: ADME, organism-based; design: dose 10 mg/kg, route oral; conditions: in vivo
[13] = Tmax in rat at 10 mg/kg, po; assay type: ADME, organism-based; design: dose 10 mg/kg, route oral; conditions: in vivo
[14] = AUC in rat at 10 mg/kg, po; assay type: ADME, organism-based; design: dose 10 mg/kg, route oral; conditions: plasma
[15] = Half life in rat at 10 mg/kg, po; assay type: ADME, organism-based; design: dose 10 mg/kg, route oral; conditions: in vivo
[16] = Oral bioavailability in rat at 10 mg/kg; assay type: ADME, organism-based; conditions: in vivo
[17] = Cmax in rat brain at 30 mg/kg, ip; assay type: ADME, organism-based; design: dose 30 mg/kg, route intraperitoneal
[18] = Cmax in rat plasma at 30 mg/kg, ip; assay type: ADME, organism-based; design: dose 30 mg/kg, route intraperitoneal
[19] = Fraction unbound in rat brain at 30 mg/kg, ip; assay type: ADME, organism-based; design: dose 30 mg/kg, route intraperitoneal
[20] = Tmax in rat brain at 30 mg/kg, ip; assay type: ADME, organism-based; design: dose 30 mg/kg, route intraperitoneal
[21] = Tmax in rat plasma at 30 mg/kg, ip; assay type: ADME, organism-based; design: dose 30 mg/kg, route intraperitoneal
[22] = AUC in rat brain at 30 mg/kg, ip; assay type: ADME, organism-based; design: dose 30 mg/kg, route intraperitoneal
[23] = AUC in rat plasma at 30 mg/kg, ip; assay type: ADME, organism-based; design: dose 30 mg/kg, route intraperitoneal
[24] = Ratio of AUC in rat brain to plasma at 30 mg/kg, ip; assay type: ADME, organism-based; design: dose 30 mg/kg, route intraperitoneal; conditions: brain and plasma
Outline: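 Rats given a single 30 mg/kg intraperitoneal injection. Brain and plasma exposure were measured, with Cmax and Tmax recorded for each. The ratio is brain AUC (h ng/mL) divided by plasma AUC.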

[25] = Cmax in rat brain at 10 mg/kg, ip; assay type: ADME, organism-based; design: dose 10 mg/kg, route intraperitoneal
[26] = Cmax in rat plasma at 10 mg/kg, ip; assay type: ADME, organism-based; design: dose 10 mg/kg, route intraperitoneal
[27] = Fraction unbound in rat brain at 10 mg/kg, ip; assay type: ADME, organism-based; design: dose 10 mg/kg, route intraperitoneal
[28] = Tmax in rat brain at 10 mg/kg, ip; assay type: ADME, organism-based; design: dose 10 mg/kg, route intraperitoneal
[29] = Tmax in rat plasma at 10 mg/kg, ip; assay type: ADME, organism-based; design: dose 10 mg/kg, route intraperitoneal
[30] = AUC in rat brain at 10 mg/kg, ip; assay type: ADME, organism-based; design: dose 10 mg/kg, route intraperitoneal
[31] = AUC in rat plasma at 10 mg/kg, ip; assay type: ADME, organism-based; design: dose 10 mg/kg, route intraperitoneal

Histamine H3 receptor (Homo sapiens, UniProt Q9Y5N1), sequence (Q9Y5N1 whole entry): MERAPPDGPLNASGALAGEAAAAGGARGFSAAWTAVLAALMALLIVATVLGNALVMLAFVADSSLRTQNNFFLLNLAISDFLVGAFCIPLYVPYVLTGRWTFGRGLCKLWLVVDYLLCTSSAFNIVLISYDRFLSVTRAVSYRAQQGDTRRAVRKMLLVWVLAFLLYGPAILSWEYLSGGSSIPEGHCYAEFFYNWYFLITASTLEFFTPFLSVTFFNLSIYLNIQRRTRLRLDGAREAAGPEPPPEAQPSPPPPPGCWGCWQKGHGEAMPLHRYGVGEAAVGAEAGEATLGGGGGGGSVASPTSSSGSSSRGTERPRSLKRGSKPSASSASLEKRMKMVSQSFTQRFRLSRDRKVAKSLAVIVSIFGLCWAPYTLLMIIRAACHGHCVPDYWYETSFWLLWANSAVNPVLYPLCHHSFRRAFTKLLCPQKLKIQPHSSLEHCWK
Histamine H3 receptor (Rattus norvegicus, UniProt Q9QYN8), sequence (Q9QYN8 whole entry): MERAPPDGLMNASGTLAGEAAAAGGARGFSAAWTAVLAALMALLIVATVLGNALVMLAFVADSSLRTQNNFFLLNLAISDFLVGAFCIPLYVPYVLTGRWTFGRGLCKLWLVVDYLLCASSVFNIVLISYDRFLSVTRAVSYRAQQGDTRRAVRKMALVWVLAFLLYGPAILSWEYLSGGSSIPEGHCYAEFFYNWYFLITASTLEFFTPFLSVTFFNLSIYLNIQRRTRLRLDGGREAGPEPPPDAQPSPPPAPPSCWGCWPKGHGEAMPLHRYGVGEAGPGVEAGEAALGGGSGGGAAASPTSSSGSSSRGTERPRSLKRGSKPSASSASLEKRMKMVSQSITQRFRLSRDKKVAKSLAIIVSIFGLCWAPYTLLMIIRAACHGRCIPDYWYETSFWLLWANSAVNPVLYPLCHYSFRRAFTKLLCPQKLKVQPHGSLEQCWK

| SMILES | Ki (Histamine H3 receptor [1]) [nM] | Papp [3] [×10⁻⁶ cm/s] | pBBB [4] [×10⁻⁶ cm/s] | solubility [5] [µg/mL] | also measured |
| --- | --- | --- | --- | --- | --- |
| O=C(c1ccccc1Cn1cnc2ccccc21)N1CCC(N2CCCC2)C1 (stereo unspecified) | 4000 | – | – | – | – |
| Cc1nc2ccccc2n1Cc1ccc(C(=O)N2CCC(N(C)C)C2)cc1 (stereo unspecified) | 17 | – | – | – | – |
| CN(C)C1CCN(C(=O)c2ccc(Cn3c(-c4ccccc4)nc4ccccc43)cc2)C1 (stereo unspecified) | 100 | 4.4 | 9.4 | > 100 | Papp A→B [2]: 84.9 ×10⁻⁶ cm/s; Ratio (Caco-2): 1.3 |
| CN(CCO)C1CCN(C(=O)c2ccc(Cn3c(-c4ccccc4)nc4ccccc43)cc2)C1 (stereo unspecified) | 1200 | – | – | – | – |
| O=C(c1ccc(Cn2ccc3ccc(Cl)cc32)cc1)N1CC[C@H](N2CCCC2)C1 | 150 | 7.3 | 8.6 | 13 (≈ 31.9 µM) | – |
| CN(C)C1CCN(C(=O)c2ccc(Cn3cnc4ccccc43)cc2)C1 (stereo unspecified) | 390 | – | – | – | – |
| O=C(c1ccc(Cn2c(-c3ccccc3)nc3ccccc32)cc1)N1CCC(N2CCCC2)C1 (stereo unspecified) | 10 | – | – | – | – |
| O=C(c1cccc(Cn2cnc3ccccc32)c1)N1CCC(N2CCCC2)C1 (stereo unspecified) | 400 | – | – | – | – |
| CN(C)C1CCN(C(=O)c2ccc(Cn3c(-c4ccccn4)nc4ccccc43)cc2)C1 (stereo unspecified) | 235 | – | – | – | – |
| O=C(c1ccc(Cn2ccc3cccc(Cl)c32)cc1)N1CC[C@H](N2CCCC2)C1 | 2.5 | 6.5 | 7 | 18 (≈ 44.1 µM) | Ki (Histamine H3 receptor [6]): 21.7 nM; Activity (Rattus norvegicus [7]): Active; Activity (Rattus norvegicus [8]): Active; minimal effective dose (Rattus norvegicus [9]): 0.3 mg/kg; clearance [10]: 112 mL/min/kg; Vd [11]: 7.3 L/kg; Cmax [12]: 22 ng/mL; Tmax [13]: 1.2 h; AUC [14]: 63 ng·h/mL; half-life [15]: 1.9 h; bioavailability [16]: 5%; Cmax [17]: 16 µM; Cmax [18]: 1090 ng/mL; fraction unbound [19]: 0.035; Tmax [20]: 0.5 h; Tmax [21]: 0.5 h; AUC [22]: 15000 ng·h/mL; AUC [23]: 2180 ng·h/mL; Kp [24]: 6.9 |
| CCN(C)C1CCN(C(=O)c2ccc(Cn3c(-c4ccccc4)nc4ccccc43)cc2)C1 (stereo unspecified) | 91 | – | – | – | – |
| CN(C)[C@H]1CCN(C(=O)c2ccc(Cn3c(-c4ccccc4)nc4ccccc43)cc2)C1 | 65 | – | – | – | – |
| O=C(c1ccc(Cn2cnc3ccccc32)cc1)N1CC[C@H](N2CCCC2)C1 | – | 0.3 | 3.7 | 51 (≈ 136 µM) | clearance [10]: 56 mL/min/kg; Vd [11]: 3.6 L/kg; Cmax [12]: 1750 ng/mL; Tmax [13]: 0.4 h; AUC [14]: 2740 ng·h/mL; half-life [15]: 1.3 h; bioavailability [16]: 93%; Cmax [25]: 0.245 µM; Cmax [26]: 388 ng/mL; fraction unbound [27]: 0.138; Tmax [28]: 1 h; Tmax [29]: 1 h; AUC [30]: 231 ng·h/mL; AUC [31]: 1040 ng·h/mL |
| O=C(c1ccc(Cn2ccc3cc(Cl)ccc32)cc1)N1CC[C@H](N2CCCC2)C1 | 130 | 7.8 | 8.1 | 10 (≈ 24.5 µM) | – |
| O=C(c1ccc(Cn2ccc3ccccc32)cc1)N1CC[C@H](N2CCCC2)C1 | 15 | 8.3 | 9.4 | 28 (≈ 75 µM) | – |
| Cc1nc2ccccc2n1Cc1ccc(C(=O)N2CC[C@H](N3CCCC3)C2)cc1 | – | 0.3 | 4 | 32 (≈ 82.4 µM) | – |
| CN(C)[C@@H]1CCN(C(=O)c2ccc(Cn3c(-c4ccccc4)nc4ccccc43)cc2)C1 | 440 | – | – | – | – |
